The source made the active and inactive calls. No cut-off for these calls is given here.
Assays:
Mus musculus [1] = assay: In vivo inhibition of MGLL in po dosed ICR mouse brain measured 4 hrs post dose in presence of FP-Rh probe by gel-based ABPP assay; assay type: functional
Summary of the method: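 Male ICR mice, 6–12 weeks old, single oral gavage 0.5–32 mg/kg in PEG400:ethanol:PBS (7/2/1), 5 mL/kg, n = 3. Killed at 4 h; one brain hemisphere for gel-based ABPP with FP-Rh (MGLL band quantified), the other for 2-AG by LC-MS/MS.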

Cytochrome P450 1A2 = molecular target: T1, Cytochrome P450 1A2 (Homo sapiens, UniProt P05177); assay: Inhibition of recombinant human CYP1A2; assay type: ADME
T1 sequence (P05177 whole entry): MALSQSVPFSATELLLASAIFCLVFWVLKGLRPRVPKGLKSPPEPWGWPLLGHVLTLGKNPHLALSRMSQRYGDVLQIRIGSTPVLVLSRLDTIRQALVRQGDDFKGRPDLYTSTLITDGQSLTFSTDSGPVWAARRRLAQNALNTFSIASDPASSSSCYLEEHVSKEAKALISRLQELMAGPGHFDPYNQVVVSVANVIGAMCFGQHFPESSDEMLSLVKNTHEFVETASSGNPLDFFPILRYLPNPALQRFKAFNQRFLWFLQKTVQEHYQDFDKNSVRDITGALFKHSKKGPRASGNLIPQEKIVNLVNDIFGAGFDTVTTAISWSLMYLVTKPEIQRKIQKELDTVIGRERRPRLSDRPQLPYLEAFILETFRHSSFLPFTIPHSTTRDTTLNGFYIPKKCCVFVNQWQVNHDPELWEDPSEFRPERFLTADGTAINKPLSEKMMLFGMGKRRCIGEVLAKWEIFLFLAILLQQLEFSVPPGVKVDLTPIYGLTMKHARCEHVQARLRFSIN

[2] = Clearance in Sprague-Dawley rat at 1 mg/kg, iv or 5 mg/kg, po by LC-MS analysis; assay type: ADME, organism-based; settings: in vivo
Summary of the method: (§1)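 Rats (n = 3 per route) were dosed at 1 mg/kg iv (70% PEG400 in HPBCD/saline) or 5 mg/kg po (70% PEG400 in 0.5% CMC/saline), fasted overnight to 4 h post-dose. Jugular-catheter blood (~100 µL) was sampled to 24 h into 400 µL acetonitrile to stop esterases. Samples were quantified by HPLC-MS/MS, with noncompartmental analysis.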

Rattus norvegicus [3] = assay: Antinociceptive activity in po dosed Sprague-Dawley rat brain assessed as inhibition of MGLL activity measured after 4 hrs post dose in presence of FP-Rh probe by gel-based ABPP assay; assay type: functional
Summary of the method: (§2)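 Male Sprague Dawley rats, 6–12 weeks old, given single oral doses (0.03–10 mg/kg) in 0.5% methylcellulose at 5 mL/kg. Brains were taken 4 h post-dose and forebrain sections excised from one hemisphere. Brain proteome was labeled with FP-Rh (1 µM, 30 min) and analyzed by SDS-PAGE with in-gel fluorescence. Band intensity was normalized to vehicle.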

Mus musculus [4] = assay: In vivo inhibition of ABHD6 in po dosed ICR mouse brain measured 4 hrs post dose in presence of FP-Rh probe by gel-based ABPP assay; assay type: functional
Summary of the method: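 Male ICR mice, 6–12 weeks old, given single oral doses (0.5–32 mg/kg, n = 3) in PEG400:ethanol:PBS (7/2/1 v/v/v) at 5 mL/kg. Brains were removed 4 h later and one hemisphere processed for gel-based ABPP. Proteome was labeled with FP-Rh (1 µM, 30 min) and read by in-gel fluorescence relative to vehicle.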

Rattus norvegicus [5] = assay: Antinociceptive activity in po dosed Sprague-Dawley rat brain assessed as inhibition of CES1c activity measured after 4 hrs post dose in presence of FP-Rh probe by gel-based ABPP assay; assay type: functional; summary of the method: as §2
[6] = molecular target: T2, Platelet-activating factor acetylhydrolase (Homo sapiens, UniProt Q13093); assay: Inhibition of PLA2G7 derived from human PC3 cell lysates preincubated for 30 mins followed by JW912 addition after 30 mins by gel-based ABPP assay; assay type: subcellular, Lysate
T2 sequence (Q13093 whole entry): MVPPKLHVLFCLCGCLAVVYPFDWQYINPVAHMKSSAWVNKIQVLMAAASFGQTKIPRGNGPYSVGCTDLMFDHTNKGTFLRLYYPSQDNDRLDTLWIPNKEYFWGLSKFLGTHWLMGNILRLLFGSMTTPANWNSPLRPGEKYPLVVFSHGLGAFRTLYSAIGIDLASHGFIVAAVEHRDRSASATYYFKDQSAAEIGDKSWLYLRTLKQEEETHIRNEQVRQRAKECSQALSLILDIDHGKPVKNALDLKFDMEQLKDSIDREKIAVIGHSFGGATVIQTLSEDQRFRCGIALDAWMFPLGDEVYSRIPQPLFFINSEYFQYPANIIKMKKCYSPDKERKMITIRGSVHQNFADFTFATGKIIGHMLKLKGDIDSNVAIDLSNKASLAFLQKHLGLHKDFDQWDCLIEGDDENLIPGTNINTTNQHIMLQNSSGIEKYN

[7] = Oral bioavailability in Sprague-Dawley rat at 5 mg/kg by LC-MS analysis; assay type: ADME, organism-based; settings: in vivo; summary of the method: as §1
[8] = molecular target: T3, Monoacylglycerol lipase ABHD6 (Mus musculus) (UniProt Q8R2Y0); assay: Inhibition of ABHD6 in mouse brain membrane homogenates at 0.001 to 10 uM preincubated for 30 mins followed by FP-Rh addition after 30 mins by gel-based ABPP assay; assay type: cell membranes
T3 sequence (whole entry): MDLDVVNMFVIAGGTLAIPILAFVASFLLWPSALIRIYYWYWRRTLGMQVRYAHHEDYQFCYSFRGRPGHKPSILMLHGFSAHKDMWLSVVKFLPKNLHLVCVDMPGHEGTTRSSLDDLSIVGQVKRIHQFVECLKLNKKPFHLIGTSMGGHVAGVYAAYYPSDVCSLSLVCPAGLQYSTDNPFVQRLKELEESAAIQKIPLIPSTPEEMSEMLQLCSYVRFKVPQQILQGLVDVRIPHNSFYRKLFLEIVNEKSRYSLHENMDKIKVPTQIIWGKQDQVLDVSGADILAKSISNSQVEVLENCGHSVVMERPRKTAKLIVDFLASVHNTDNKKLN

Rattus norvegicus [9] = assay: In vivo inhibition of MGLL in po dosed Sprague-Dawley rat brain assessed as increase in 2-AG measured at 4 hrs post dose by LC-MS/MS analysis; assay type: functional, organism-based
Summary of the method: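 Male Sprague Dawley rats, 6–12 weeks old, single oral doses 0.03–10 mg/kg in 0.5% methylcellulose, 5 mL/kg. Killed 4 h post-dose; forebrain section (~100–200 mg) from one hemisphere analysed for 2-AG by LC-MS/MS.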

With `O=C(OC(C(F)(F)F)C(F)(F)F)N1CCN(Cc2ccc(C(F)(F)F)cc2N2CCCC2)CC1` [ELCUBRAGISTAT] the ED50 (Mus musculus [1]) was 1.4 mg/kg, the inhibition (Mus musculus [1]) was “Dose-dependent effect” and the IC50 (Cytochrome P450 1A2) was over 50 µM. For the same compound, the clearance [2] was 14.7 mL/min/kg, the ED50 (Rattus norvegicus [3]) was 0.5 mg/kg and the ED50 (Mus musculus [4]) was 32 mg/kg. For the same compound, the ED50 (Rattus norvegicus [5]) was 1.2 mg/kg, the IC50 [6] was over 10 µM and the bioavailability [7] was 64%. For the same compound, the inhibition [8] was “Active” and the inhibition (Rattus norvegicus [9]) was “Dose-dependent effect”.

Reference: ChEMBL document CHEMBL4308843, “Identification of ABX-1431, a Selective Inhibitor of Monoacylglycerol Lipase and Clinical Candidate for Treatment of Neurological Disorders” (J Med Chem, 2018)
